PMI act hi M6P: increases human PMI activity with near-saturating mannose 6-phosphate | activation factor at 20 µM | 190,000 compounds, 0.34% hits | coupled PMI enzyme assay, resazurin fluorescence, 20 min; active compounds read high; 1 = untreated enzyme, 0 = substrate-free blank | P34949;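 active = activation factor of 2 or more at 20 µM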
Target sequence (P34949 whole entry, looked up): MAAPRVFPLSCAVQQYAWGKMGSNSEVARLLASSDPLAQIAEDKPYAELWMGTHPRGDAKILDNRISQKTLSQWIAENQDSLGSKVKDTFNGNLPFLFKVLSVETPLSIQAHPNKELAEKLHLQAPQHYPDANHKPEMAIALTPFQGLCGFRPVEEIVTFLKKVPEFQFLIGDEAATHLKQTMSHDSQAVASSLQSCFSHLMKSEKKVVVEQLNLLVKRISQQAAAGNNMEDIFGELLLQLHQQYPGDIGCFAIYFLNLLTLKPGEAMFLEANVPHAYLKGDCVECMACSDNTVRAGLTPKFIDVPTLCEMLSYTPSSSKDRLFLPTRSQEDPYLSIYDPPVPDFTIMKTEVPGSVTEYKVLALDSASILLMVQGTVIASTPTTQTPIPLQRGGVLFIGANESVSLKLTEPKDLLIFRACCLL
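Material: human phosphomannose isomerase with PGI, G6PDH, diaphorase coupling enzymes / Reagent: Man-6-P substrate 1.0 mM / Dosing: single compound dose of 20 µM, 1% DMSO final / Incubation: enzyme reaction with compound 20 min at room temperature / Signal: resorufin fluorescence (Ex 544/Em 590 nm) from resazurin via diaphorase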
WT yeast gro inh: growth inhibition of WT yeast, mitochondrial fusion screen | mitochondrial fusion phenotypic screen, WT strain | inhibition, % at 10 µM | 190,000 compounds, 2.1% hits | AID 1362; in the data active = inhibition above about 58%; tested in S. cerevisiae
L major viab: Leishmania major promastigote growth inhibition | 200,000 compounds, 9% hits | inhibition, % at 10 µM | Leishmania major promastigotes, resazurin fluorescence viability; in the data active = inhibition above about 50%;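 also: promastigotes grown with compound for 44 hours at 28 °C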
PMI act: activators of human phosphomannose isomerase | P34949 | purified human PMI, coupled resazurin fluorescence, 20 min; active compounds read high; 1 = vehicle control, 0 substrate-free wells | activation factor at 20 µM | 190,000 compounds, 0.005% hits | AID 1214;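 active = activation factor of 2 or more at 20 µM, relative to plate controls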
Diaphorase act: counter-screen for diaphorase-based assays: diaphorase activators and chemical reducers | Diaphorase/resazurin coupled assay, resorufin fluorescence, 16 min; active compounds read high; 1 = vehicle wells, 0 = NADH-free wells | activation factor at 20 µM | 190,000 compounds, 0.005% hits | AID 1229;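 active = diaphorase activity raised at least twofold by the compound at 20 µM; inactive = activation factor below 2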
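Measured by – red resorufin fluorescence at 544/590 nm excitation/emission · Test system – Clostridium kluyveri diaphorase, purified enzyme · Incubation – reaction time 16 min, room temperature · Buffer or medium – 50 mM HEPES pH 7.4 with 4.542 mM MgCl2, 0.005% Tween 20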
Numbers without * were called inactive; x = not tested or not shown. In the library only some 10% were active in any assay of this set; here they are far more common.

SMILES | PMI act hi M6P | WT yeast gro inh | L major viab | PMI act | Diaphorase act
N/C(=N\OC(=O)N1c2ccccc2Sc2ccccc21)c1ccccc1 | 0.9 | 66* | 91* | 0.8 | 0.8
Cc1cccc(NC(=O)CN2NS(=O)(=O)c3ccccc3C2=O)c1 | 1 | x | -4 | 1 | 1
O=C(c1cc(N2C(=O)C3C4CCC(C4)C3C2=O)ccc1Cl)N1CCCCCC1 (centres undefined) | 1.1 | -8 | -4 | 1 | 0.9
S=C(NCCc1ccccn1)Nc1cccc(Cl)c1 | 0.9 | -9 | 14 | 1 | 0.8
Cc1ccc(N)c2c1OCCC2=O | 0.4 | -13 | -6 | 0.6 | 0.4
CCOC(=O)C1CCN(Cc2ccc(F)c(F)c2)CC1 | 1.1 | 5 | 80* | 1 | 0.9
Cc1ccc(CNC(=O)COc2ccccc2-c2ccccc2)cc1 | 1 | 20 | 70* | 1 | 0.9
COc1ccc(/C=C/CN2CCN(CCc3ccccc3)C(CCO)C2)cc1 (centres undefined) | 0.9 | 30 | 90* | 0.9 | 0.9
C/C(=N/NC(=O)c1ccc(Br)o1)c1cccc(NC(=O)c2ccc(C)o2)c1 | 1.1 | 11 | 92* | 1.1 | 0.9
CC(Nc1ccc(Br)cn1)c1cc(Cl)ccc1O (centres undefined) | 0.8 | 73* | 92* | 0.8 | 0.7
Cc1nc([N+](=O)[O-])c(C(=O)OCc2ccccc2)n1C | 1.1 | 4 | 3 | 1.1 | 1.1
CCc1ccc(-c2csc(NC(=O)COC(=O)CCc3nc4ccccc4s3)n2)cc1 | 1.1 | 15 | -4 | 1 | 1
COc1ccc(NC(=O)c2ccc(Cl)c(S(=O)(=O)N3CCc4ccccc4C3)c2)cn1 | 0.9 | 58* | 33 | 0.9 | 0.8
Cc1ccc(S(=O)(=O)NCCC(=O)Nc2cccc(Cl)c2)cc1 | 1 | -11 | 52* | 0.9 | 0.9
CC(Cc1cccs1)NC(=O)Nc1ccccc1 (centres undefined) | 1 | 3 | 4 | 1 | 0.8
CCc1ccc(C2=NN(c3ccc(S(N)(=O)=O)cc3)C(c3ccc(F)cc3)C2)cc1 (centres undefined) | 0.7 | 94* | 78* | 0.8 | 0.7
Cc1[nH]c2ccccc2c1CCN(Cc1cccnc1)C(=S)Nc1cccc(F)c1 | 0.9 | -38 | 100* | 1 | 1
Cc1cc2c(c(=O)o1)C(C(C)C)C(C#N)=C(N)O2 (centres undefined) | 1 | 1 | -6 | 1 | 0.8
O=C(COc1ccccc1)NCC(=O)Nc1cccc(S(=O)(=O)NC2=NCCC2)c1 | 1 | 1 | -2 | 1.1 | 1
CC(C)c1ccccc1-n1c(SCC(=O)N2CCN(c3ccccc3)CC2)nnc1-c1cccnc1 | 1 | 20 | 96* | 1 | 0.9
CCS(=O)(=O)N1CCN(Cc2ccc([N+](=O)[O-])cc2)CC1 | 1.1 | -9 | -5 | 0.9 | 0.9
CC(=O)c1cccc(NC(=O)COC(=O)[C@@H](NC(=O)OCc2ccccc2)C(C)C)c1 | 1.1 | -30 | -6 | 1 | 1
Cn1cccc1C(=O)Nc1nc(-c2ccccn2)cs1 | 0.7 | -1 | 100* | 0.8 | 0.8
Cc1ccc(Cl)cc1NC(=S)N(CCCN1CCN(C)CC1)Cc1cccs1 | 1 | -7 | 54* | 1 | 0.9
CCCCCOc1ccc(CN2CCOCC2)cc1Cl | 0.9 | 42 | 86* | 0.8 | 0.9
SMILES | PMI act hi M6P | WT yeast gro inh | L major viab | PMI act | Diaphorase act
C/C(=N\NC(=O)c1ccccc1)c1ccc(-n2ccnc2)cc1 | 1 | -10 | -2 | 0.9 | 1
Cc1ccc(-c2cc(-c3ccccc3Cl)c(C#N)c(N)n2)o1 | 1.4 | 2 | 34 | 1 | 0.6
CCN(c1ccccc1)S(=O)(=O)c1ccc(C(=O)OC(C)C(=O)NCCC2=CCCCC2)cc1 (centres undefined) | 0.9 | 1 | 96* | 0.9 | 0.8
CN(C)CCCN(C(=O)CCc1ccccc1)c1nc2ccc(F)cc2s1 | 0.9 | 89* | 48 | 1 | 0.9
CCOc1ccc(N2C(=O)C(c3ccccc3)=C(c3nc4ccccc4s3)C2NC(C)=O)cc1 (centres undefined) | 1 | 39 | 51* | 0.9 | 0.9
O=C(Nc1cccnc1)c1ccccc1Oc1ccccc1 | 1.1 | 26 | 2 | 1 | 1
CC(C)N(Cc1nc2ccccc2[nH]1)C(C)C | 1 | 4 | 37 | 1 | 1
CCOC(=O)c1c(NC(=O)C2=C(C)NC(=S)NC2c2ccc(F)cc2)sc(C)c1C (centres undefined) | 0.9 | 20 | 82* | 0.9 | 0.8
CN1CCCN(S(=O)(=O)c2cccc(Cl)c2Cl)CC1 | 1.1 | -17 | 72* | 1.1 | 1
CC(=O)Cc1nsc(NC(=O)c2ccc(-c3ccc(Cl)cc3Cl)o2)n1 | 1.1 | 31 | -1 | 1.1 | 1
O=C1CC(NN2CCCCC2)C(=O)N1c1ccccc1 (centres undefined) | 0.7 | -2 | -4 | 0.9 | 0.9
CC1CCC(C(C)C)C(OC(=O)Cn2c(-c3ccc(F)cc3)[n+](C)c3ccccc32)C1 (centres undefined) | 1.1 | 23 | 100* | 1 | 0.9
O=C(Nc1nc2ccccc2n1CCN1CCOCC1)c1cn(-c2ccccc2)nc1-c1ccccc1 | 1.1 | 34 | 96* | 1.2 | 0.8
CN1CCCC(OC(=O)COc2ccccc2)C1 (centres undefined) | 1 | -4 | 2 | 1 | 0.9
O=c1[nH]cnc2c1sc1nc(-c3ccccc3)c3c(c12)CCCC3 | 1.1 | 7 | 7 | 1 | 1
O=C(Nc1ccccc1Br)C1CC(=O)N(c2ccc3c4c(cccc24)CC3)C1 (centres undefined) | 0.9 | -5 | 62* | 0.8 | 0.9
COc1ccc(C(=O)/C=C/c2cc(OC)c(O)c(OC)c2)c(F)c1 | 0.4 | 17 | 90* | 0.6 | 0.5
CCOc1c(OC)ccc2c3c(c(=O)oc12)CCCC3 | 1 | 1 | 4 | 1 | 1
N#CC1=C(SCc2ccccc2)NC(=O)CC1c1cccc(O)c1 (centres undefined) | 0.8 | 11 | 62* | 1 | 0.9
CN(C)CCN(C(=O)c1ccccc1Cl)c1nc2c(Cl)cccc2s1 | 1.2 | 11 | 9 | 1.1 | 1.1
CCCCNC(=O)c1ccc(CS(=O)(=O)Cc2ccccc2F)o1 | 1 | -2 | 4 | 1.1 | 1.1
Cc1cc2nc(CCN(C(=S)NCC(C)C)C3CCCC3)[nH]c2cc1C | 0.9 | x | 72* | 0.9 | 0.8
COc1cccc(-c2nc(OC(C)C)c3ccccc3n2)c1 | 0.9 | 61* | 13 | 0.9 | 0.7
O=C1N=c2ccccc2=C1c1c(O)n(-c2cccc(F)c2)[nH]c1=O | 0.6 | 0 | 61* | 0.8 | 0.7
O=C(CN(c1ccc2c(c1)OCCO2)S(=O)(=O)c1ccccc1)NCC1CCCO1 (centres undefined) | 1 | 6 | -4 | 1 | 1.1
COc1ccc(Cl)cc1N(C(=O)Nc1cccc(Cl)c1)C1=NCC(C)S1 (centres undefined) | 1 | 3 | 10 | 1 | 0.9
Cc1cc2ccccn2c1C(=O)c1ccc([N+](=O)[O-])o1 | 0.9 | 24 | 99* | 1 | 0.9
COc1ccc2nc3oc(C(=O)NC4CCN(Cc5ccccc5)CC4)cc3cc2c1 | 0.9 | 21 | 100* | 1 | 1.1
COC(=O)c1ccc(C(C(=O)NC2CCCCC2)N(C(=O)Cc2cccs2)C2CC2)cc1 (centres undefined) | 1 | 19 | -4 | 0.9 | 0.9
